# System: HEK-293T
# Assay: Multiplex assay against HEK293T;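 as to Population Tubulin-Different-Phenotype (%): share of the cells with healthy nuclei that show this phenotype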
# Format: toxicity, cell-based
# Settings: human
# Summary of the method: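 Live cells carried four stains from seeding: Hoechst33342, BioTracker Green Microtubule Cytoskeleton Dye, MitoTracker Red and Annexin V Alexa Fluor 680. They were imaged on a CQ1 microscope at 37°C and 5% CO2 after compound addition. Using CellPathfinder machine-learning gating, cells were split into Hoechst high-intensity objects or normal cells, normal cells into healthy, pyknosed or fragmented nuclei, and pyknosed cells into mitotic or apoptotic; tubulin, mitochondrial-mass and membrane-permeability phenotypes are per cents of healthy-nucleus cells.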
# [1] = 12 h, 1 µM, compound concentration 1 uM, replicate 1
# [2] = 12 h, 1 µM, compound concentration 1 uM, replicate 2
# [3] = 12 h, 10 µM, compound concentration 10 uM, replicate 1
# [4] = 12 h, 10 µM, compound concentration 10 uM, replicate 2
# [5] = 24 h, 1 µM, compound concentration 1 uM, replicate 1
# [6] = 24 h, 1 µM, compound concentration 1 uM, replicate 2
# [7] = 24 h, 10 µM, compound concentration 10 uM, replicate 1
# [8] = 24 h, 10 µM, compound concentration 10 uM, replicate 2
# [9] = 48 h, 1 µM, compound concentration 1 uM, replicate 1
# [10] = 48 h, 1 µM, compound concentration 1 uM, replicate 2
# [11] = 48 h, 10 µM, compound concentration 10 uM, replicate 1
# [12] = 48 h, 10 µM, compound concentration 10 uM, replicate 2
compound,measurement,setting,value
S=C(NCCCc1c[nH]cn1)NCCCN(Cc1ccc(Cl)c(Cl)c1)c1ccc(Br)cn1,Population Apoptotic (%),[1],47%
same,Population Fragmented Nuclei (%),[1],8%
same,Population Healthy Nuclei (%),[1],41%
same,Population Hoechst High Intensity Objects (%),[1],11%
same,Population Membrane Permeable-Phenotype (%),[1],4%
same,Population Mitochondria Different-Phenotype (%),[1],83%
same,Population Mitotic Cells (%),[1],52%
same,Population Normal (%),[1],88%
same,Population Pyknosed Nuclei (%),[1],49%
same,Population Tubulin-Different-Phenotype (%),[1],67%
same,Total Cell Count,[1],310
same,Population Apoptotic (%),[2],19%
same,Population Fragmented Nuclei (%),[2],5%
same,Population Healthy Nuclei (%),[2],44%
same,Population Hoechst High Intensity Objects (%),[2],3%
same,Population Membrane Permeable-Phenotype (%),[2],22%
same,Population Mitochondria Different-Phenotype (%),[2],29%
same,Population Mitotic Cells (%),[2],80%
same,Population Normal (%),[2],96%
same,Population Pyknosed Nuclei (%),[2],50%
same,Population Tubulin-Different-Phenotype (%),[2],54%
same,Total Cell Count,[2],240
same,Population Apoptotic (%),[3],88%
same,Population Fragmented Nuclei (%),[3],6%
same,Population Healthy Nuclei (%),[3],2%
same,Population Hoechst High Intensity Objects (%),[3],13%
same,Population Membrane Permeable-Phenotype (%),[3],22%
same,Population Mitochondria Different-Phenotype (%),[3],66%
same,Population Mitotic Cells (%),[3],11%
same,Population Normal (%),[3],86%
same,Population Tubulin-Different-Phenotype (%),[3],77%
same,Total Cell Count,[3],356
same,Population Apoptotic (%),[4],84%
same,Population Fragmented Nuclei (%),[4],5%
same,Population Healthy Nuclei (%),[4],3%
same,Population Hoechst High Intensity Objects (%),[4],6%
same,Population Membrane Permeable-Phenotype (%),[4],37%
same,Population Mitochondria Different-Phenotype (%),[4],50%
same,Population Mitotic Cells (%),[4],15%
same,Population Normal (%),[4],93%
same,Population Pyknosed Nuclei (%),[4],90%
same,Population Tubulin-Different-Phenotype (%),[4],100%
same,Total Cell Count,[4],220
same,Population Apoptotic (%),[5],61%
same,Population Fragmented Nuclei (%),[5],13%
same,Population Healthy Nuclei (%),[5],31%
same,Population Hoechst High Intensity Objects (%),[5],15%
same,Population Membrane Permeable-Phenotype (%),[5],8%
same,Population Mitochondria Different-Phenotype (%),[5],73%
same,Population Mitotic Cells (%),[5],38%
same,Population Normal (%),[5],84%
same,Population Tubulin-Different-Phenotype (%),[5],73%
same,Total Cell Count,[5],308
same,Population Apoptotic (%),[6],20%
same,Population Fragmented Nuclei (%),[6],4%
same,Population Healthy Nuclei (%),[6],40%
same,Population Hoechst High Intensity Objects (%),[6],6%
same,Population Membrane Permeable-Phenotype (%),[6],28%
same,Population Mitochondria Different-Phenotype (%),[6],17%
same,Population Mitotic Cells (%),[6],79%
same,Population Normal (%),[6],93%
same,Population Pyknosed Nuclei (%),[6],54%
same,Population Tubulin-Different-Phenotype (%),[6],52%
same,Total Cell Count,[6],239
same,Population Apoptotic (%),[7],82%
same,Population Fragmented Nuclei (%),[7],8%
same,Population Healthy Nuclei (%),[7],2%
same,Population Hoechst High Intensity Objects (%),[7],14%
same,Population Mitochondria Different-Phenotype (%),[7],85%
same,Population Mitotic Cells (%),[7],17%
same,Population Normal (%),[7],85%
same,Population Pyknosed Nuclei (%),[7],89%
same,Total Cell Count,[7],366
same,Population Apoptotic (%),[8],81%
same,Population Fragmented Nuclei (%),[8],7%
same,Population Healthy Nuclei (%),[8],4%
same,Population Hoechst High Intensity Objects (%),[8],12%
same,Population Membrane Permeable-Phenotype (%),[8],0%
same,Population Mitochondria Different-Phenotype (%),[8],22%
same,Population Mitotic Cells (%),[8],18%
same,Population Normal (%),[8],87%
same,Population Pyknosed Nuclei (%),[8],87%
same,Population Tubulin-Different-Phenotype (%),[8],100%
same,Total Cell Count,[8],231
same,Population Apoptotic (%),[9],49%
same,Population Fragmented Nuclei (%),[9],19%
same,Population Healthy Nuclei (%),[9],4%
same,Population Hoechst High Intensity Objects (%),[9],23%
same,Population Membrane Permeable-Phenotype (%),[9],41%
same,Population Mitochondria Different-Phenotype (%),[9],50%
same,Population Mitotic Cells (%),[9],50%
same,Population Normal (%),[9],76%
same,Population Pyknosed Nuclei (%),[9],75%
same,Population Tubulin-Different-Phenotype (%),[9],83%
same,Total Cell Count,[9],320
same,Population Apoptotic (%),[10],35%
same,Population Fragmented Nuclei (%),[10],5%
same,Population Healthy Nuclei (%),[10],26%
same,Population Hoechst High Intensity Objects (%),[10],13%
same,Population Membrane Permeable-Phenotype (%),[10],33%
same,Population Mitochondria Different-Phenotype (%),[10],20%
same,Population Mitotic Cells (%),[10],64%
same,Population Normal (%),[10],86%
same,Population Pyknosed Nuclei (%),[10],67%
same,Population Tubulin-Different-Phenotype (%),[10],53%
same,Total Cell Count,[10],234
same,Population Apoptotic (%),[11],71%
same,Population Fragmented Nuclei (%),[11],11%
same,Population Healthy Nuclei (%),[11],0%
same,Population Hoechst High Intensity Objects (%),[11],17%
same,Population Membrane Permeable-Phenotype (%),[11],0%
same,Population Mitochondria Different-Phenotype (%),[11],100%
same,Population Mitotic Cells (%),[11],28%
same,Population Normal (%),[11],82%
same,Population Pyknosed Nuclei (%),[11],87%
same,Total Cell Count,[11],369
same,Population Apoptotic (%),[12],87%
same,Population Fragmented Nuclei (%),[12],15%
same,Population Healthy Nuclei (%),[12],9%
same,Population Hoechst High Intensity Objects (%),[12],9%
same,Population Membrane Permeable-Phenotype (%),[12],5%
same,Population Mitochondria Different-Phenotype (%),[12],75%
same,Population Mitotic Cells (%),[12],12%
same,Population Normal (%),[12],90%
same,Population Pyknosed Nuclei (%),[12],74%
same,Population Tubulin-Different-Phenotype (%),[12],100%
same,Total Cell Count,[12],230
CCn1cc(-c2ccnc3[nH]c(-c4cccc(CN(C)C)c4)cc23)c(-c2ccc(NC(=O)N(C)C)cc2)n1 [GSK-1070916],Population Apoptotic (%),[1],17%
same,Population Fragmented Nuclei (%),[1],16%
same,Population Healthy Nuclei (%),[1],64%
same,Population Hoechst High Intensity Objects (%),[1],11%
same,Population Membrane Permeable-Phenotype (%),[1],16%
same,Population Mitochondria Different-Phenotype (%),[1],9%
same,Population Mitotic Cells (%),[1],82%
same,Population Normal (%),[1],88%
same,Population Pyknosed Nuclei (%),[1],18%
same,Population Tubulin-Different-Phenotype (%),[1],18%
same,Total Cell Count,[1],676
same,Population Apoptotic (%),[2],8%
same,Population Fragmented Nuclei (%),[2],6%
same,Population Healthy Nuclei (%),[2],84%
same,Population Hoechst High Intensity Objects (%),[2],2%
same,Population Membrane Permeable-Phenotype (%),[2],9%
same,Population Mitochondria Different-Phenotype (%),[2],13%
same,Population Mitotic Cells (%),[2],91%
same,Population Normal (%),[2],97%
same,Population Pyknosed Nuclei (%),[2],8%
same,Population Tubulin-Different-Phenotype (%),[2],36%
same,Total Cell Count,[2],1405
same,Population Apoptotic (%),[3],28%
same,Population Fragmented Nuclei (%),[3],14%
same,Population Healthy Nuclei (%),[3],49%
same,Population Hoechst High Intensity Objects (%),[3],24%
same,Population Membrane Permeable-Phenotype (%),[3],16%
same,Population Mitochondria Different-Phenotype (%),[3],32%
same,Population Mitotic Cells (%),[3],71%
same,Population Normal (%),[3],75%
same,Population Pyknosed Nuclei (%),[3],35%
same,Population Tubulin-Different-Phenotype (%),[3],91%
same,Total Cell Count,[3],688
same,Population Apoptotic (%),[4],8%
same,Population Fragmented Nuclei (%),[4],1%
same,Population Healthy Nuclei (%),[4],81%
same,Population Hoechst High Intensity Objects (%),[4],10%
same,Population Membrane Permeable-Phenotype (%),[4],14%
same,Population Mitochondria Different-Phenotype (%),[4],37%
same,Population Mitotic Cells (%),[4],91%
same,Population Normal (%),[4],89%
same,Population Pyknosed Nuclei (%),[4],17%
same,Population Tubulin-Different-Phenotype (%),[4],99%
same,Total Cell Count,[4],1174
same,Population Apoptotic (%),[5],15%
same,Population Fragmented Nuclei (%),[5],13%
same,Population Healthy Nuclei (%),[5],73%
same,Population Hoechst High Intensity Objects (%),[5],8%
same,Population Membrane Permeable-Phenotype (%),[5],18%
same,Population Mitochondria Different-Phenotype (%),[5],6%
same,Population Mitotic Cells (%),[5],84%
same,Population Normal (%),[5],91%
same,Population Pyknosed Nuclei (%),[5],12%
same,Population Tubulin-Different-Phenotype (%),[5],37%
same,Total Cell Count,[5],672
same,Population Apoptotic (%),[6],3%
same,Population Fragmented Nuclei (%),[6],9%
same,Population Healthy Nuclei (%),[6],85%
same,Population Hoechst High Intensity Objects (%),[6],5%
same,Population Membrane Permeable-Phenotype (%),[6],12%
same,Population Mitochondria Different-Phenotype (%),[6],3%
same,Population Mitotic Cells (%),[6],96%
same,Population Normal (%),[6],94%
same,Population Pyknosed Nuclei (%),[6],5%
same,Population Tubulin-Different-Phenotype (%),[6],43%
same,Total Cell Count,[6],1602
same,Population Apoptotic (%),[7],31%
same,Population Fragmented Nuclei (%),[7],17%
same,Population Healthy Nuclei (%),[7],57%
same,Population Hoechst High Intensity Objects (%),[7],33%
same,Population Membrane Permeable-Phenotype (%),[7],9%
same,Population Mitochondria Different-Phenotype (%),[7],42%
same,Population Mitotic Cells (%),[7],68%
same,Population Normal (%),[7],66%
same,Population Pyknosed Nuclei (%),[7],24%
same,Population Tubulin-Different-Phenotype (%),[7],89%
same,Total Cell Count,[7],562
same,Population Apoptotic (%),[8],10%
same,Population Fragmented Nuclei (%),[8],3%
same,Population Healthy Nuclei (%),[8],84%
same,Population Hoechst High Intensity Objects (%),[8],17%
same,Population Membrane Permeable-Phenotype (%),[8],18%
same,Population Mitochondria Different-Phenotype (%),[8],39%
same,Population Mitotic Cells (%),[8],89%
same,Population Normal (%),[8],82%
same,Population Pyknosed Nuclei (%),[8],11%
same,Population Tubulin-Different-Phenotype (%),[8],98%
same,Total Cell Count,[8],1112
